Read-outs that look alike come from different tables or passages of the source.

The assay relates to peptide-MHC reactive CD8 T cells in PBLs from healthy donors. The class given is cell-based, human. The conditions noted are these: PBLs after enrichment and 2-3 weeks culture. A digest of the protocol: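 PBLs washed in PBS with 2% FBS and stained with 0.1ug of each PE-coupled peptide-MHC multimer, 1h at 4°C. Anti-PE microbeads were added for 15 min, then magnetic column capture. Enriched cells were expanded 2–3 weeks in X-vivo with 5% human serum, 100 U/ml IL-2, 15 ng/ml IL-15, autologous negative-fraction feeders and anti-CD3/CD28 beads. Cells were then analysed by two-colour combinatorial multimer staining on lymphocyte/single/live/CD8 gates.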

Consider KMALHGLPR, for which the “Healthy Donors: number of times a response was detected/number of investigated HLA matched individuals” value (HLA-A3 restriction) is reported as 1/14.
For LPRYFNVTL, the “Healthy Donors: number of times a response was detected/number of investigated HLA matched individuals” value (HLA-B7 restriction) is on record as 1/13.
With NLPAYSVARV, the “Healthy Donors: number of times a response was detected/number of investigated HLA matched individuals” value (HLA-A2 restriction) is 1/16.
As for SLFSNLMPK, the “Healthy Donors: number of times a response was detected/number of investigated HLA matched individuals” value (HLA-A11 restriction) is 2/7A11.
With TVLGRKMTPK, the “Healthy Donors: number of times a response was detected/number of investigated HLA matched individuals” value (HLA-A3 restriction) is reported as 1/14.
Regarding VTLRKRWVK, the “Healthy Donors: number of times a response was detected/number of investigated HLA matched individuals” value (HLA-A11 restriction) is reported as 1/7.

For the origin of these results see PMC3994405 (Clinical cancer research : an official journal of the …, 2014).
